Test results reported in ChEMBL document CHEMBL1151715, “Novel D-xylose derivatives stimulate muscle glucose uptake by activating AMP-activated protein kinase alpha” (J Med Chem, 2008).
The source made the active and inactive calls. The calls are words filed in the database; no cut-off is given here.

Key:
L6 [1] = assay: Increase in [3H]2-deoxy-D-glucose uptake in rat L6 cells preincubated with 23 mM D-glucose for 24 hrs at 5 mM after 7 hrs relative to control; type: functional
In short: (§1)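 L6 myotubes were preconditioned 24 h at 23.0 mM D-glucose, then given fresh αMEM with 23.0 mM D-glucose plus agent for 7 h. Insulin (200 nM) was added for the last 30 min. A 5-min [3H]dGlc uptake (0.1 mM dGlc, 1.3 µCi/mL) was run in PBS at room temperature, with the 23.0 mM glucose basal rate set to 100%.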

[2] = Cytotoxicity against rat L6 cells by MTT assay; type: cell-based
In short: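 MTT assay on L6 myotubes after the treatment incubations: MTT at 2 mg/mL in αMEM for 30 min at 37 °C, formazan dissolved in DMSO, absorbance read at 570 nm.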

L6 [3] = assay: Effect on [3H]2-deoxy-D-glucose uptake in rat L6 cells at 5 mM after 7 hrs relative to control in presence of insulin; type: functional, cell-based; in short: as §1
L6 [4] = assay: Effect on [3H]2-deoxy-D-glucose uptake in rat L6 cells at 50 uM relative to control; type: functional
In short: (§2)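 L6 myotubes were held in αMEM with 2% FCS and 23.0 mM D-glucose for 24 h. They were then treated with increasing concentrations in medium with 10% FCS and 23.0 mM D-glucose for 7 or 18 h; vehicle controls ran 18 h. After washing, uptake was measured with 0.1 mM dGlc plus 1.3 µCi/mL [3H]dGlc in PBS pH 7.4 for 5 min at room temperature. Ice-cold PBS stop, SDS lysis, scintillation counting; basal rate set to 100%.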

L6 [5] = assay: Effect on [3H]2-deoxy-D-glucose uptake in rat L6 cells at 100 uM relative to control; type: functional; in short: as §2
L6 [6] = assay: Activation of 5-AMP-induced AMPKalpha in rat L6 cells assessed as […] phosphorylation at 0.25 M relative to control; type: cell-based
In short: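 AICAR-type positive control on L6 myotubes: 0.25 M D-sorbitol for 30 min. Whole-cell lysates were blotted for total AMPKα and phospho-Thr172 AMPKα, detected by ECL, with bands quantified by densitometry.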

L6 [7] = assay: Effect on [3H]2-deoxy-D-glucose uptake in rat L6 cells at 200 uM relative to control; type: functional; in short: as §2
L6 [8] = assay: Effect on [3H]2-deoxy-D-glucose uptake in rat L6 cells at 20 mM upto 48 hrs relative to control; type: functional
L6 [9] = assay: Effect on [3H]2-deoxy-D-glucose uptake in rat L6 cells at 150 uM relative to control; type: functional; in short: as §2
L6 [10] = assay: Increase in [3H]2-deoxy-D-glucose uptake in rat L6 cells at 20 mM preincubated 24 hrs with D-glucose assessed after 6 hrs relative to control; type: functional
In short: (§3)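 L6 myotubes were preconditioned 24 h at 23.0 mM D-glucose, then incubated up to 10 h in the same medium plus pentose (20.0 mM for time course; dose-response for half-maximal and maximal). Cells were washed with PBS, then given a 5-min room-temperature uptake of 0.1 mM dGlc with 1.3 µCi/mL [3H]dGlc. Counts were normalised to protein against untreated controls.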

L6 [11] = assay: Activation of 5-AMP-induced AMPKalpha in rat L6 cells assessed as Tyr172 phosphorylation at 20 mM relative to control; type: cell-based
In short: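 L6 myotubes preconditioned 24 h in αMEM with 2% FCS and 23.0 mM D-glucose, then given fresh medium with 10% (v/v) FCS, 23.0 mM D-glucose and test agent; controls received vehicle. Whole-cell lysates (Tris pH 7.5 with phosphatase and protease inhibitors) were blotted for AMPKα and […]-AMPKα, detected by ECL, and bands quantified by densitometry.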

L6 [12] = assay: Decrease in GLUT4myc abundance in rat L6 cell membrane pretreated with 23.0 mM D-glucose for 24 hrs at 20 mM after 7 hrs; type: functional; set-up: scale not given: the % may be the effect or the level left
L6 [13] = assay: Effect on [3H]2-deoxy-D-glucose uptake in rat L6 cells at 20 mM after 7 hrs relative to control in presence of insulin; type: functional, cell-based; in short: as §1
L6 [14] = assay: Induction of [3H]3-O-methyl-D-glucose uptake in rat L6 cells at 20 mM after 6 hrs relative to control; type: functional
In short: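 L6 myotubes were preconditioned 24 h at 23.0 mM glucose, then given D-xylose at 20.0 mM for 6 h. Cells were PBS-washed and incubated 90 s at room temperature with 10 µM 3-O-methylglucose, 5.0 µCi/mL [3H]MeGlc and 0.5 µCi/mL [14C]sucrose. The stop wash was ice-cold PBS with 20 mM glucose, 10 µM cytochalasin B and 2 mM HgCl2. Extracellular 3H was subtracted using sucrose counts.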

L6 [15] = assay: Activation of AMPKalpha in rat L6 cells assessed as ATP concentration per mg of protein at 20 mM in presence of 23 mM D-glucose; type: cell-based
In short: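 L6 myotubes were preconditioned at 5.0 or 23.0 mM D-glucose for 24 h, then treated. Cells were washed in cold 0.15 M Tris-HCl pH 7.75 and extracted with ice-cold 0.5% TCA. The cleared supernatant was assayed with luciferase/D-luciferin luminescence at room temperature against an ATP standard curve, expressed per mg protein. DNP 5 mM for 10 min served as the positive control.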

L6 [16] = assay: Activation of 5-AMP-induced AMPKalpha in rat L6 cells assessed as reduction in Tyr172 phosphorylation at 20 mM relative to control in presence of compound C; type: cell-based; set-up: scale not given: the % may be the effect or the level left
L6 [17] = assay: Half-maximal stimulation of [3H]2-deoxy-D-glucose uptake in rat L6 cells preincubated 24 hrs with D-glucose assessed after 6 hrs; type: functional; in short: as §3
Homo sapiens = species on record: Homo sapiens; assay: Activation of 5-AMP-induced AMPKalpha in human skeletal muscle cells assessed as Tyr172 phosphorylation at 20 mM relative to control
In short: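 Primary human skeletal myoblasts from the rectus abdominis of a donor were differentiated into myotubes and treated in medium with 10% (v/v) FCS, 23.0 mM D-glucose and agent, with vehicle controls. Whole-cell lysates were Western blotted for total AMPKα and […]-AMPKα, with ECL detection and densitometry.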

L6 [18] = assay: Increase in GLUT1myc abundance in rat L6 cell membrane at 20 mM after 7 hrs; type: functional, cell-based; conditions: 20 mM
In short: (§4)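 Myc-tagged GLUT1 or GLUT4 L6 myotubes were preconditioned at 5.5 or 23.0 mM glucose for 24 h, then treated in 10% FCS medium for 7 h (18 h for the 5 µM agent). Insulin was 200 nM for 30 min. Intact cells were labeled with rabbit anti-myc (1:200), fixed in 3% formaldehyde, and given HRP anti-rabbit IgG (1:2000). OPD colour was read at 492 nm.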

L6 [19] = assay: Increase in GLUT1myc abundance in rat L6 cell membrane at 50 uM after 7 hrs; type: functional, cell-based; in short: as §4
L6 [20] = assay: Maximal stimulation of [3H]2-deoxy-D-glucose uptake in rat L6 cells preincubated 24 hrs with D-glucose assessed after 6 hrs; type: functional; in short: as §3
L6 [21] = assay: Induction of [3H]2-deoxy-D-glucose uptake in rat L6 cells at 20 mM after 6 hrs relative to control; type: functional; in short: as §3
L6 [22] = assay: Increase in GLUT4myc abundance in rat L6 cell membrane at 20 mM after 7 hrs; type: functional, cell-based; in short: as §4
L6 [23] = assay: Increase in GLUT1myc abundance in rat L6 cell membrane at 150 uM after 7 hrs; type: functional, cell-based; in short: as §4
L6 [24] = assay: Inhibition of [3H]2-deoxy-D-glucose uptake in rat L6 cells at 20 mM in presence of 100 nM wortmannin; type: functional, cell-based
In short: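 L6 myotubes at 23 mM D-glucose received 100 nM wortmannin 30 min before the agents. Treatment ran in 10% FCS medium for 7 h (18 h for the 5 µM agent). A 5-min [3H]dGlc uptake (0.1 mM dGlc, 1.3 µCi/mL) in PBS at room temperature followed, with the vehicle basal rate set to 100%.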

L6 [25] = assay: Increase in GLUT1myc abundance in rat L6 cell membrane at 5 µM after 18 hrs; type: functional, cell-based; in short: as §4
[26] = Effect on [3H]2-deoxy-D-glucose uptake in human skeletal muscle cells at 20 mM relative to control; type: functional

In the case of `CO[C@H]1[C@H](O)COC(O)[C@@H]1O` (some centres undefined), the “fold change (FC)” value (L6 [1]) is reported as 2.1.
With `CO[C@H]1C(O)OC[C@@H](O)[C@@H]1O` (some centres undefined) the MCC [2] was 50000 µM.
In the case of `CO[C@H]1OC[C@@H](O)[C@H](O)[C@H]1O`, the Activity (L6 [3]) is reported as “Active” and the “fold change (FC)” value (L6 [1]) is reported as 1.98.
For `CC1(C)OC[C@H]2O[C@@H]3OC(C)(C)O[C@@H]3[C@H]2O1`, the MCC [2] was 100 µM and the “fold change (FC)” value (L6 [4]) was 1.08.
For `CO[C@@H]1OC[C@@H](OC(=O)C(C)(C)C)[C@H](OC(=O)C(C)(C)C)[C@H]1OC(=O)C(C)(C)C`, the “fold change (FC)” value (L6 [5]) was 1.03 and the MCC [2] was 150 µM.
In the case of `CCCS[C@@H]1OC[C@@H](O)[C@H](O)[C@H]1O`, the “fold change (FC)” value (L6 [5]) is reported as 0.92 and the MCC [2] is reported as 200 µM.
With `OC[C@@H](O)[C@@H](O)[C@H](O)[C@@H](O)CO` the Activity (L6 [6]) was “Active”.
In the case of `CC(=O)O[C@@H]1OC[C@@H](OC(C)=O)[C@H](OC(C)=O)[C@H]1OC(C)=O`, the MCC [2] is reported as 500 µM, the “fold change (FC)” value (L6 [7]) is reported as 0.99 and the “fold change (FC)” value (L6 [8]) is reported as 1.05.
With `COC[C@H]1OC(O)[C@H](O)[C@H]1O` (some centres undefined) the MCC [2] was 50000 µM and the “fold change (FC)” value (L6 [8]) was 1.03.
For `CO[C@@H]1OC[C@@H](OC(=O)c2ccccc2)[C@H](OC(=O)c2ccccc2)[C@H]1OC(=O)c1ccccc1`, the MCC [2] was 250 µM and the “fold change (FC)” value (L6 [9]) was 1.01.
Work on `O=C[C@H](O)[C@@H](O)[C@H](O)CO` [XYLOSE] yielded a fold change (FC) (L6 [10]) of 1.77, a fold change (FC) (L6 [11]) of 3.23 and an Activity (L6 [12]) of 50%. The Activity (L6 [13]) was “Active”, the “fold change (FC)” value (L6 [14]) was 1.69 and the Activity (L6 [15]) was 1.6 mmol. The Activity (L6 [16]) was 68.9%, the Activity (L6 [17]) was 5.8 mM and the Activity (Homo sapiens) was “Active”. For the same compound, the Activity (L6 [18]) was “inactive”, the Activity (L6 [19]) was “inactive” and the Activity (L6 [20]) was 13.7 mM. The “fold change (FC)” value (L6 [21]) was 1.51, the Activity (L6 [22]) was “Active” and the Activity (L6 [23]) was “inactive”. For the same compound, the Activity (L6 [24]) was “Active”, the Activity (L6 [25]) was “inactive” and the “fold change (FC)” value [26] was 1.43.
In the case of `CCO[C@H]1[C@H](O)COC(O)[C@@H]1O` (some centres undefined), the Activity (L6 [3]) is reported as “Active” and the “fold change (FC)” value (L6 [1]) is reported as 2.79.
With `OC1OC[C@@H](O)[C@@H](O)[C@@H]1O` (stereo partly drawn) [D-ARABINOSE] the “fold change (FC)” value (L6 [10]) was 1.38.
